Laboratory results: ChEMBL document CHEMBL5370689, “Development of Allosteric NIK Ligands from Fragment-Based NMR Screening” (ACS Med Chem Lett, 2023)
The source made the active and inactive calls.

What was measured:
[1] = biological target: T1, Mitogen-activated protein kinase kinase kinase 14 (Homo sapiens, UniProt Q99558); assay: Binding affinity to biotinylated N-terminal 6His-tagged/TEV cleavage site-fused human NIK in presence of AMP-PNP by SPR analysis
Method in brief: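 Dose–response SPR used biotinylated NIK in the presence of saturating AMP-PNP. Kd came from the fitted binding curve, reported as mean ± SEM of two determinations.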
Target sequence in this assay (Q99558 whole entry, the tested form may be a part): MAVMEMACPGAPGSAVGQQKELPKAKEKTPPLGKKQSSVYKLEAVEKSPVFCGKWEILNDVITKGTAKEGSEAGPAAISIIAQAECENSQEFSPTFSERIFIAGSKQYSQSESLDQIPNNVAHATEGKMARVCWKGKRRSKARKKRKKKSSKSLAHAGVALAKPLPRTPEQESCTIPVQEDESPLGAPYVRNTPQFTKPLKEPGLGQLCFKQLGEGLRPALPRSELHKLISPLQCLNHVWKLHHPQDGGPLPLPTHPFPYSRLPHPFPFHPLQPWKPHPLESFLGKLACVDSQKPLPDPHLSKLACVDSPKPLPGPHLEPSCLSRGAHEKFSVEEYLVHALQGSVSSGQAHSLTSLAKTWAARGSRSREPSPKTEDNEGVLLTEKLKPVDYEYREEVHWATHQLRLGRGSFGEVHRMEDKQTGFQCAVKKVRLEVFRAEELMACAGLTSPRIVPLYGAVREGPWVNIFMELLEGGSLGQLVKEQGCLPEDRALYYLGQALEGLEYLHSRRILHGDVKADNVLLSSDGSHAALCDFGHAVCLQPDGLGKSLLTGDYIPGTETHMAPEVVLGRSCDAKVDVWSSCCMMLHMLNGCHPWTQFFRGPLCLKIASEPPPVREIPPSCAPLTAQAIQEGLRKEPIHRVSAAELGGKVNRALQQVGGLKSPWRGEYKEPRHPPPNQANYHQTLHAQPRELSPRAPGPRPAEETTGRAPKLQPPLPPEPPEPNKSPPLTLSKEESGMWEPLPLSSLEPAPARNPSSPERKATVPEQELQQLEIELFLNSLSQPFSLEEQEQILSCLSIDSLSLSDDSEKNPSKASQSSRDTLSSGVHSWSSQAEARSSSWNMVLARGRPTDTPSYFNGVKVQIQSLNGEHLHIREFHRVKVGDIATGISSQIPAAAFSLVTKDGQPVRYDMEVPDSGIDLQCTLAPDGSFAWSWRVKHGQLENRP

[2] = biological target: T1, Mitogen-activated protein kinase kinase kinase 14; assay: Binding affinity to biotinylated N-terminal 6His-tagged/TEV cleavage site-fused human NIK by SPR analysis
Method in brief: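 Biotinylated NIK was probed by SPR with no nucleotide added, in dose–response format. Responses were plotted as a binding curve to give Kd, reported as mean ± SEM of two determinations.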
Target sequence in this assay (Q99558 whole entry, the tested form may be a part): as above

[3] = Aqueous solubility of the compound in K2HPO4 in D2O with 5% DMSO-d6 at pH 7.4 by qNMR spectra analysis; assay type: physicochemical; details: K2HPO4 buffer in D2O with 5% DMSO-d6, pH 7.4
[4] = biological target: T1, Mitogen-activated protein kinase kinase kinase 14; assay: Binding affinity to N-terminal 6His-tagged/TEV cleavage site-fused human NIK assessed as attenuation of spectral signal at 100 uM in presence of AMP-PNP by 1H-CPMG-NMR analysis relative to control
Target sequence in this assay (Q99558 whole entry, looked up, the tested form may be a part): as the sequence (Q99558 whole entry, the tested form may be a part) above

[5] = biological target: T1, Mitogen-activated protein kinase kinase kinase 14; assay: Binding affinity to biotinylated N-terminal 6His-tagged/TEV cleavage site-fused human NIK at <500 uM by SPR analysis
Method in brief: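 Biotinylated NIK used as the SPR surface. Each fragment was run at five concentrations, and the responses were fitted to a binding curve to estimate affinity. A 500 µM affinity cut-off was applied.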
Target sequence in this assay (Q99558 whole entry, looked up, the tested form may be a part): as the sequence (Q99558 whole entry, the tested form may be a part) above

[6] = Aggregation property of the compound in sodium phosphate buffer at pH 7.4 by 1H-NMR spectra analysis; assay type: physicochemical
[7] = biological target: T1, Mitogen-activated protein kinase kinase kinase 14; assay: Binding affinity to N-terminal 6His-tagged/TEV cleavage site-fused human NIK assessed as attenuation of spectral signal at 100 uM by 1H-CPMG-NMR analysis relative to control
Target sequence in this assay (Q99558 whole entry, looked up, the tested form may be a part): as the sequence (Q99558 whole entry, the tested form may be a part) above

[8] = Redox activity of the compound in HEPES/NaCl at pH 7.5 measured after 60 mins in presence of DTT by resazurin reagent based assay; assay type: physicochemical; details: pH 7.5, 1 h
Method in brief: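 A plate-based redox assay screened for redox activity as a source of false positives. NSC 663284, a known redox-active molecule, served as the positive control.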

| SMILES | Kd [1] | Kd [2] | also measured |
| --- | --- | --- | --- |
| CC1(O)CCOc2cc(Cl)ccc21 (stereo not given) | > 1000 µM | > 1000 µM |  |
| OC1(c2ccccc2)CCOc2cc(Cl)ccc21 (stereo not given) | 369 µM | 572 µM |  |
| COc1cc(Cl)cc(C)c1C(C)(O)C1CC1 (stereo not given) | 143 µM | 150 µM |  |
| CCC1(O)CCOc2cc(Cl)ccc21 (stereo not given) | 583 µM | 206 µM |  |
| Cc1cc(Cl)cc2c1C(O)(c1ccccc1)CCO2 (stereo not given) | 717 µM | 367 µM |  |
| OC1(C2CC2)CCOc2cc(Cl)ccc21 (stereo not given) | 290 µM | 40.4 µM |  |

Continued, in another order:

| Kd [1] | Kd [2] | SMILES | also measured |
| --- | --- | --- | --- |
| 131 µM | 134 µM | Cc1cccc2c1C(O)CCO2 (stereo not given) |  |
| > 1000 µM | > 1000 µM | Cc1cccc2c1OCCC2O (stereo not given) |  |
| > 1000 µM | > 1000 µM | COC1CCOc2cc(Cl)ccc21 (stereo not given) |  |
| > 1000 µM | > 1000 µM | Cc1ccc2c(c1)C(O)CCO2 (stereo not given) |  |
| 214 µM | 130 µM | OC1CCOc2cc(Cl)ccc21 (stereo not given) | solubility [3]: ≥ 5 mM; Activity [4]: > 50%; Activity [5]: Active; Activity [6]: Not Active; Activity [7]: > 50%; Activity [8]: Not Active |
| > 1000 µM | > 1000 µM | Cc1ccc2c(c1)OCCC2O (stereo not given) |  |
